Source: ChEMBL document CHEMBL3877250, “Design, synthesis, and biological evaluation of (2E)-(2-oxo-1, 2-dihydro-3H-indol-3-ylidene)acetate derivatives as anti-proliferative agents through ROS-induced cell apoptosis” (Eur J Med Chem, 2016)

Columns and labels:
[1] = Cytotoxicity against human L02 cells after 72 hrs by CCK-8 assay; assay type: toxicity, cell-based
How it was run: (§1)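 Cells kept in RPMI 1640 with 10% heat-inactivated fetal calf serum and 1% streptomycin/penicillin at 37 °C, 5% CO2. After compound exposure, CCK-8 was added and cells were incubated 4 h at 37 °C, then absorbance was read at 450 nm. Viability is relative to untreated cells (100%). IC50 comes from nonlinear regression, mean of three separate determinations. Single-concentration screen at 20 µM.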

[2] = Cytotoxicity against human SW480 cells assessed as growth inhibition at 20 uM after 72 hrs by CCK-8 assay; assay type: functional; conditions: SW480, 72 h, read-out: GI; how it was run: as §1
[3] = Cytotoxicity against human MDA-MB-231 cells assessed as growth inhibition at 20 uM after 72 hrs by CCK-8 assay; assay type: functional; conditions: MDA-MB-231, 72 h, read-out: GI; how it was run: as §1
[4] = Cytotoxicity against human Saos2 cells assessed as growth inhibition at 20 uM after 72 hrs by CCK-8 assay; assay type: functional; conditions: SAOS-2, 72 h, read-out: GI; how it was run: as §1
[5] = Cytotoxicity against human OVCAR3 cells assessed as growth inhibition at 20 uM after 72 hrs by CCK-8 assay; assay type: functional; conditions: OVCAR-3, 72 h, read-out: GI; how it was run: as §1
[6] = Cytotoxicity against human HL60 cells assessed as growth inhibition at 20 uM after 72 hrs by CCK-8 assay; assay type: functional; conditions: HL-60, 72 h, read-out: GI; how it was run: as §1
[7] = Antitumor activity against human HepG2 cells assessed as growth inhibition at 20 uM after 72 hrs by CCK-8 assay; assay type: functional; conditions: HepG2, 72 h, read-out: GI; how it was run: as §1
[8] = Cytotoxicity against human SK-BR-3 cells assessed as growth inhibition at 20 uM after 72 hrs by CCK-8 assay; assay type: functional; conditions: SK-BR-3, 72 h, read-out: GI; how it was run: as §1
[9] = Cytotoxicity against human HL60 cells after 72 hrs by CCK-8 assay; assay type: functional, cell-based; conditions: HL-60, 72 h; how it was run: as §1
[10] = Cytotoxicity against human L02 cells assessed as growth inhibition at 20 uM after 72 hrs by CCK-8 assay; assay type: toxicity, cell-based; conditions: read-out: GI; how it was run: as §1
[11] = Cytotoxicity against human HCT116 cells assessed as growth inhibition at 20 uM after 72 hrs by CCK-8 assay; assay type: functional; conditions: HCT-116, 72 h, read-out: GI; how it was run: as §1

Row | Compound | IC50 at 72 h [1] [µM] | inhibition of growth at 20 µM [2] [%] | inhibition of growth at 20 µM [3] [%] | inhibition of growth at 20 µM [4] [%] | inhibition of growth at 20 µM [5] [%] | inhibition of growth at 20 µM [6] [%] | inhibition of growth at 20 µM [7] [%] | inhibition of growth at 20 µM [8] [%] | IC50 [9] [µM] | inhibition at 72 h, 20 µM [10] [%] | inhibition of growth at 20 µM [11] [%]
1 | CC(C)(C)OC(=O)CC1C(=O)Nc2ccccc21 (centres undefined) | > 100 | 8.8 | 3.7 | 1.5 | 6.4 | 0.5 | 1.2 | 22.6 | > 100 | 0.1 | 1.7
2 | COc1ccc2c(c1)/C(=C\C(=O)OC(C)(C)C)C(=O)N2 | 3.82 | 78.7 | 87.6 | 82 | 59 | 94.2 | 90.1 | 87.7 | 6.19 | 63.7 | 89.6
3 | CC(C)(C)OC(=O)/C=C1/C(=O)Nc2ccc(OC(F)(F)F)cc21 | 4.04 | 77.8 | 86.9 | 80.1 | 59 | 95.9 | 88.4 | 88.1 | 4.48 | 61.3 | 87.7
4 | CN1C(=O)/C(=C/C(=O)Oc2ccccc2)c2ccccc21 | 22.7 | – | – | – | – | – | – | – | 10.2 | – | –
5 | CN1C(=O)/C(=C/C(=O)Oc2ccc3ccccc3c2)c2ccccc21 | 46.6 | – | – | – | – | – | – | – | 23.8 | – | –
6 | Cc1c(Cl)ccc2c1NC(=O)/C2=C/C(=O)OC(C)(C)C | 6.26 | 77.2 | 87.3 | 82.6 | 57.4 | 82.9 | 69.7 | 87.9 | 3.64 | 64.3 | 89.9
7 | CC(C)c1ccc2c(c1)/C(=C\C(=O)OC(C)(C)C)C(=O)N2 | 3.36 | 78.5 | 87.7 | 82.8 | 59.7 | 94.4 | 90.5 | 88.5 | 5.29 | 63.8 | 89.4
8 | CC(C)(C)OC(=O)/C=C1/C(=O)Nc2ccc([N+](=O)[O-])cc21 | 3.82 | 77.9 | 86.9 | 82.8 | 55.6 | 86.6 | 88.2 | 87.9 | 9.86 | 62 | 88.1
9 | CC(C)(C)OC(=O)/C=C1/C(=O)N(Cc2ccccc2)c2ccccc21 | 5.03 | 78.4 | 87.1 | 82.1 | 58.9 | 91.7 | 88 | 88 | 13.8 | 62 | 87.9
10 | CCCCc1ccc2c(c1)/C(=C\C(=O)OC(C)(C)C)C(=O)N2 | 4.4 | 78.3 | 87.7 | 84.2 | 60.2 | 94.7 | 90.3 | 87.8 | 6.19 | 63.7 | 89
11 | CN1C(=O)/C(=C/C(=O)Oc2ccc(Cl)cc2)c2ccccc21 | – | – | – | – | – | – | – | – | 12.2 | – | –
12 | O=C(O)/C=C1/C(=O)Nc2ccccc21 | > 100 | 6.4 | 1 | 8.9 | 13.4 | 0.9 | 3 | 17.9 | > 100 | 3.3 | -0.7
13 | COC(=O)/C=C1/C(=O)Nc2ccccc21 | 7.05 | 78.1 | 86.8 | 78.6 | 54.4 | 81.5 | 88 | 86.7 | 4.18 | 61.5 | 87
14 | Cc1ccc2c(c1)/C(=C\C(=O)OC(C)(C)C)C(=O)N2 | 2.68 | 79 | 87.8 | 83.7 | 59.5 | 94.6 | 90.3 | 88 | 5 | 63.9 | 89.4
15 | COc1ccc(OC(=O)/C=C2/C(=O)N(C)c3ccccc32)cc1 | 23.5 | – | – | – | – | – | – | – | 10.6 | – | –
16 | CN1C(=O)/C(=C/C(=O)O)c2ccccc21 | – | – | – | – | – | – | – | – | 83.7 | – | –
17 | CCOC(=O)/C=C1/C(=O)Nc2ccccc21 | 4.23 | 78.3 | 86.9 | 81.4 | 57.3 | 77.7 | 90.2 | 85.5 | 4.83 | 63.9 | 89.3
18 | CC(=O)O[C@H]1C(=O)[C@@]2(C)[C@H]([C@H](OC(=O)c3ccccc3)[C@]3(O)C[C@H](OC(=O)[C@H](O)[C@@H](NC(=O)c4ccccc4)c4ccccc4)C(C)=C1C3(C)C)[C@]1(OC(C)=O)CO[C@@H]1C[C@@H]2O [PACLITAXEL] | – | 76.4 | 85.1 | 77.4 | 58.5 | 71 | 89.4 | 72.1 | – | 61.5 | 88.9
19 | COc1cccc2c1NC(=O)/C2=C/C(=O)OC(C)(C)C | – | 77.8 | 86.7 | 81.1 | 57.1 | 84.2 | 87.3 | 87.7 | 9.68 | 61.6 | 87.6
20 | CN1C(=O)C(CC(=O)OC(C)(C)C)c2ccccc21 (centres undefined) | > 100 | – | – | – | – | – | – | – | 93.1 | – | –
21 | COC(=O)CC1C(=O)Nc2ccccc21 (centres undefined) | > 100 | – | – | – | – | – | – | – | 114 | – | –
22 | CCOC(=O)/C=C1\C(=O)Nc2ccccc21 | – | – | – | – | – | – | – | – | > 100 | – | –
23 | CC(C)(C)OC(=O)CC1C(=O)Nc2ccc(Cl)cc21 (centres undefined) | – | – | – | – | – | – | – | – | 81.1 | – | –
24 | CNC(=O)/C=C1/C(=O)N(C)c2ccccc21 | 19.1 | – | – | – | – | – | – | – | 10.7 | – | –
25 | CCN(CC)CCNC(=O)c1c(C)[nH]c(/C=C2\C(=O)Nc3ccc(F)cc32)c1C [SUNITINIB] | 4.62 | – | – | – | – | – | – | – | 4.95 | – | –
